These results are taken from ChEMBL document CHEMBL4765395, “Design, diversity-oriented synthesis and biological evaluation of novel heterocycle derivatives as non-nucleoside HBV capsid protein inhibitors” (Eur J Med Chem, 2020).

Activity calls are given as the source filed them. The rule behind the calls is not given here.

The subject of data set [1] is Hepatitis B virus. As to the kind of experiment: Antiviral activity against HBV infected in human HepG2.2.15 cells assessed as reduction in intracellular viral DNA level at 20 uM incubated for 4 days prior to compound washout followed by compound addition and measured after 4 days by fluorogenic probe based RT-qPCR analysis relative to control. The class given is functional. The settings on record: for inhibition: time 8.0 day; for inhibition at 20 µM: HepG2.2.15, 192 h, time 8 day. For orientation: In qPCR the cycle at which signal appears reflects the starting amount.

For data set [2], the system named is HepG2 2.2.15. As to the kind of experiment: Cytotoxicity against human HepG2.2.15 cells assessed as reduction in cell viability at 20 uM incubated for 4 days prior to compound washout followed by compound addition and measured after 4 days by CCK8 assay relative to control. The class given is cell-based. To be noted: hepg2 2.2.15, 192 h, time 8 day. Background: Tetrazolium dyes change colour on reduction, which living cells bring about.

In data set [3] the test system is Hepatitis B virus. As to the kind of experiment: Antiviral activity against HBV infected in human HepG2.2.15 cells assessed as reduction in intracellular viral DNA level at 50 uM incubated for 4 days prior to compound washout followed by compound addition and measured after 4 days by fluorogenic probe based RT-qPCR analysis relative to control. The class given is functional. To be noted: for inhibition at 50 µM: HepG2.2.15, 192 h, time 8 day.

Data set [4] concerns HepG2 2.2.15. As to the kind of experiment: Cytotoxicity against human HepG2.2.15 cells assessed as reduction in cell viability at 50 uM incubated for 4 days prior to compound washout followed by compound addition and measured after 4 days by CCK8 assay relative to control. It is filed as cell-based. The settings on record: hepg2 2.2.15, 192 h, time 8 day.
The test system of data set [5] is Hepatitis B virus. As to the kind of experiment: Antiviral activity against HBV infected in human HepG2.2.15 cells assessed as […] at 100 uM incubated for 4 days prior to compound washout followed by compound addition and measured after 4 days by fluorogenic probe based RT-qPCR analysis relative to control. The class given is functional. To be noted: for inhibition at 100 µM: HepG2.2.15, 192 h, time 8 day.

Data set [6] relates to HepG2 2.2.15. As to the kind of experiment: Cytotoxicity against human HepG2.2.15 cells assessed as reduction in cell viability at 100 uM incubated for 4 days prior to compound washout followed by compound addition and measured after 4 days by CCK8 assay relative to control. It is filed as cell-based. The settings on record: hepg2 2.2.15, 192 h, time 8 day. The gist of the method:
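Three wells of 4000 HepG2.2.15 cells per well received a single 100 µM concentration for 8 days, with medium replaced on day 4. CCK-8 (10%) was added 0.5 h before the end, and OD was read at 450 and 630 nm. Percent cell death was calculated against untreated cells.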

Data set [7] is described as follows: Cytotoxicity against human HepG2.2.15 cells assessed as reduction in cell viability incubated for 4 days prior to compound washout followed by compound addition and measured after 4 days by CCK8 assay. It is filed as cell-based, HepG2 2.2.15. To be noted: time 8 day. The method in brief: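 Cytotoxicity in HepG2.2.15 cells was measured with five doses (100, 20, 4, 0.8, 0.16 µM) over 8 days, with medium changed on day 4. CCK-8 (10%) was added 0.5 h before the end, OD was read at 450/630 nm, and CC50 is the concentration killing 50% of cells against untreated controls.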

In data set [8] the test system is Hepatitis B virus. As to the kind of experiment: Antiviral activity against HBV infected in human HepG2.2.15 cells assessed as […] incubated for 4 days prior to compound washout followed by compound addition and measured after 4 days by fluorogenic probe based RT-qPCR analysis. It is filed as functional, organism-based.
Data set [9] is described as follows: Selectivity index, ratio of CC50 for human HepG2.2.15 cells to IC50 for antiviral activity against HBV infected in human HepG2.2.15 cells assessed as reduction in intracellular viral DNA level. It is filed as toxicity, cell-based. To be noted: read-out: Ratio CC50/IC50.
Data set [10] deals with Hepatitis B virus. As to the kind of experiment: Antiviral activity against HBV infected in human HepG2.2.15 cells assessed as reduction in HBsAg secretion incubated for 4 days prior to compound washout followed by compound addition and measured after 4 days by ELISA. The class given is functional, organism-based. The method in brief: (§1)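 Five doses (100, 20, 4, 0.8, 0.16 µM) were added in triplicate to HepG2.2.15 cultures for 8 days, with fresh medium on day 4 and untreated controls. Day-8 supernatants were assayed for HBsAg and HBeAg by ELISA kit with absorbance read-out. IC50 is the concentration giving 50% inhibition of antigen secretion.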
(In general: In an ELISA, binding on a coated surface is turned into a signal by an enzyme label.)

A short description of data set [11]: Selectivity index, ratio of CC50 for human HepG2.2.15 cells to IC50 for antiviral activity against HBV infected in human HepG2.2.15 cells assessed as reduction in HBsAg secretion. The class given is toxicity, cell-based. To be noted: read-out: Ratio CC50/IC50.
Data set [12] has as its system Hepatitis B virus. As to the kind of experiment: Antiviral activity against HBV infected in human HepG2.2.15 cells assessed as reduction in HBeAg secretion incubated for 4 days prior to compound washout followed by compound addition and measured after 4 days by ELISA. It is filed as functional, organism-based. The gist of the method:
as §1

Data set [13] in a line: Selectivity index, ratio of CC50 for human HepG2.2.15 cells to IC50 for antiviral activity against HBV infected in human HepG2.2.15 cells assessed as reduction in HBeAg secretion. To be noted: read-out: Ratio CC50/IC50. It is filed as toxicity, cell-based.
The subject of data set [14] is Hepatitis B virus. As to the kind of experiment: Binding affinity to recombinant HBV capsid protein assessed as response value at 22.2 uM by surface plasmon resonance analysis (reference value: 11.31). The gist of the method:
(§2)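 Recombinant HBV capsid protein purified and amine-coupled to a CM5 sensor chip. Six doses of test compound run with running buffer containing 5% DMSO, plus eight solvent-calibration solutions and 50% DMSO solution. Samples centrifuged 15 min before loading. PBS and NaAc-HAc buffers used. Binding read as SPR response.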

The test system of data set [15] is Hepatitis B virus. As to the kind of experiment: Binding affinity to recombinant HBV capsid protein assessed as response value at 14.8 uM by surface plasmon resonance analysis (reference value: 11.31). The gist of the method:
as §2

Data set [16] has as its system Hepatitis B virus. As to the kind of experiment: Binding affinity to recombinant HBV capsid protein assessed as response value at 9.9 uM by surface plasmon resonance analysis (reference value: 11.31). The method in brief: as §2
The subject of data set [17] is Hepatitis B virus. As to the kind of experiment: Binding affinity to recombinant HBV capsid protein assessed as response value at 6.6 uM by surface plasmon resonance analysis (reference value: 11.31). The method in brief: as §2
Data set [18] in a line: (§3) Binding affinity to recombinant HBV capsid protein by surface plasmon resonance analysis. Further details: species or system Hepatitis B virus. The gist of the method: as §2
Data set [19] deals with Hepatitis B virus. Described as §3. The method in brief:
as §2

A word on the inhibition: it is how much of the control response was suppressed. As for `CC(C)Cc1nc(-c2ccsc2)sc1C(=O)NCc1ccc(F)cc1`, the inhibition result in [1] was “inactive”. In addition, the Activity in data set [2] came out at 6.7%.

Regarding `O=C(NCc1ccc(F)cc1)c1ccc(-c2ccccc2)nc1-c1ccccc1`, the inhibition entry in data set [3] (time 8.0 day) is “inactive”. In [4], the Activity is 4.4%.

For `O=C(NC1CC1)c1cn(-c2cccc(F)c2)nc1NCc1ccccc1`, the inhibition at 100 µM in [5] is 38.8%. Besides, the Activity in data set [6] is 40.8%.

Take `CCOC(=O)c1cnc(-c2ccccc2)nc1CC(C)C`: the inhibition at 50 µM in [3] was 37.3%. Besides, in data set [4], the Activity result is “Non-Toxic”.

Take `CCOC(=O)c1cn(-c2cccc(F)c2)nc1NCc1ccccc1`: the inhibition at 100 µM in data set [5] turned out to be 14.6%. Moreover, the Activity result in data set [6] is “Non-Toxic”.

`CCOC(=O)c1cn(-c2cccc(F)c2)nc1SC1CCCCC1`: the inhibition entry in data set [5] (time 8.0 day) was “inactive”. The Activity in [6] came to 18.1%.

Turning to `CCNc1nn(-c2cccc(F)c2)cc1C(=O)OCC`, in data set [5], the inhibition at 100 µM came out at 39.9%. Also, the Activity in data set [6] stood at 10.9%.

For `CC(C)Cc1nc(-c2cccs2)sc1C(=O)NCc1ccc(F)cc1`, the inhibition entry in data set [1] was “inactive”. Moreover, the Activity in [2] came out at 17.8%.

By CC50 is commonly meant the concentration at which the toxic effect on the cells reaches its halfway point. As a reminder, the IC50 is the concentration at which inhibition is half-maximal. `CC(C)Cc1nc(-c2ccncc2)sc1C(=O)NCc1ccc(F)cc1`: the inhibition at 20 µM in [1] was 57.8%. In addition, the Activity in [2] turned out to be 35.8%. Further, the CC50 at 192 h in data set [7] is more than 100 µM. Also, the IC50 in [8] is 40.5 µM; in data set [10] it was 3.8 µM; in [12] it was 62.3 µM. Besides, the selectivity ratio in data set [9] is more than 2.5; in [11], more than 26.3; in [13], more than 1.6.

In the case of `CC(C)Cc1nc(-c2cc3ccccc3s2)sc1C(=O)NCc1ccc(F)cc1`, the inhibition at 20 µM in data set [1] came out at 21.1%. For the same compound, the Activity entry in data set [2] is listed as “Non-Toxic”.

On to `CCOC(=O)c1cnc(-c2cccc(F)c2)nc1CC(C)C`, for which the inhibition at 50 µM in data set [3] turned out to be 46.3%. In data set [4], the Activity result is reported as “Non-Toxic”.

For the compound `O=C(NCc1ccc(F)cc1F)c1cn(-c2nccs2)nc1NCc1ccccc1`, in data set [5], the inhibition at 100 µM worked out at 32.9%. Further, in data set [6], the Activity was found to be 16.9%.

In the case of `Cc1ccc(-c2nc(CC(C)C)c(C(=O)NCc3ccc(F)cc3)s2)s1`, the inhibition entry in [1] is “inactive”. Further, the Activity result in [2] is recorded as “Non-Toxic”.

Broadly, the Kd is a measure of binding affinity in units of concentration. `CC(C)Cc1sc(-c2nccs2)nc1C(=O)Nc1ccc(F)cc1`: the inhibition at 100 µM in data set [5] was 89.8%. The Activity entry in data set [6] was “Non-Toxic”; in data set [14], 26.4 RU; in [15], 20.6 RU; in data set [16], 18.8 RU; in data set [17] it was 15.4 RU; in data set [19] it was “Dose-dependent effect”. Also, the half-maximal cytotoxic concentration (CC50) at 192 h in [7] was found to be 80.8 µM. Besides, the IC50 in data set [8] is 2.2 µM; in data set [10], more than 100 µM; in data set [12], more than 100 µM. Also, the selectivity ratio in [9] is 36.7; in [11] it was less than 0.8; in [13], less than 0.8. The Kd in data set [18] worked out at 60 µM.
